The nature of test [1]: Inhibition of recombinant Mycobacterium tuberculosis PTPB using pNPP as substrate by spectrophotometric method. An outline of the steps: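 Recombinant enzyme made in-house. Substrate pNPP in 50 mM 3,3-dimethylglutarate buffer, pH 7.0, with 1 mM EDTA and 150 mM NaCl, at 25 °C, screened in 96-well format. p-Nitrophenol product read at 405 nm. Non-enzymatic pNPP hydrolysis was corrected using a control without enzyme.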

The target in test [2] is T1, Tyrosine-protein phosphatase non-receptor type 11 (Homo sapiens, UniProt Q06124).
T1 sequence (Q06124 whole entry): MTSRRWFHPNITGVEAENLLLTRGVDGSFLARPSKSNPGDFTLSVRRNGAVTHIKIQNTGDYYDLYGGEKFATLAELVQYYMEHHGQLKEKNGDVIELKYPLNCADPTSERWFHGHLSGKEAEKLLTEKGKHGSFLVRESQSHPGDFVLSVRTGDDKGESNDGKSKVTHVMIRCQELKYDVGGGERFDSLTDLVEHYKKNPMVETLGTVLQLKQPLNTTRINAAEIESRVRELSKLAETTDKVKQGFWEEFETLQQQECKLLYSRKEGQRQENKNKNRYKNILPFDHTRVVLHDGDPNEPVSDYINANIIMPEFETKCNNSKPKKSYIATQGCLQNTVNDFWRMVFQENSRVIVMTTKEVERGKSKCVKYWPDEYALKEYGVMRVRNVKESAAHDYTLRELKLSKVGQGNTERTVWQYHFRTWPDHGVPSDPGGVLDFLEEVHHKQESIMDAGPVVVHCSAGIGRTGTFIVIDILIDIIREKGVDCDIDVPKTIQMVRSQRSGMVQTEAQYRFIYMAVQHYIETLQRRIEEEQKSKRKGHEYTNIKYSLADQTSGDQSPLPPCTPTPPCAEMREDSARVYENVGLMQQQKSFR
The test is described as follows: Inhibition of recombinant SHP2 (unknown origin) using pNPP as substrate by spectrophotometric method. In outline: (§1)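 Recombinant PTP prepared in-house, assayed with pNPP substrate in 50 mM 3,3-dimethylglutarate buffer pH 7.0 containing 1 mM EDTA and 150 mM NaCl at 25 °C, in 96-well format. p-Nitrophenol product was quantified by absorbance at 405 nm. Non-enzymatic pNPP hydrolysis was corrected using a no-enzyme control.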

Test [3] has as its target T2, Receptor-type tyrosine-protein phosphatase C (Homo sapiens, UniProt P08575).
T2 sequence (P08575 whole entry): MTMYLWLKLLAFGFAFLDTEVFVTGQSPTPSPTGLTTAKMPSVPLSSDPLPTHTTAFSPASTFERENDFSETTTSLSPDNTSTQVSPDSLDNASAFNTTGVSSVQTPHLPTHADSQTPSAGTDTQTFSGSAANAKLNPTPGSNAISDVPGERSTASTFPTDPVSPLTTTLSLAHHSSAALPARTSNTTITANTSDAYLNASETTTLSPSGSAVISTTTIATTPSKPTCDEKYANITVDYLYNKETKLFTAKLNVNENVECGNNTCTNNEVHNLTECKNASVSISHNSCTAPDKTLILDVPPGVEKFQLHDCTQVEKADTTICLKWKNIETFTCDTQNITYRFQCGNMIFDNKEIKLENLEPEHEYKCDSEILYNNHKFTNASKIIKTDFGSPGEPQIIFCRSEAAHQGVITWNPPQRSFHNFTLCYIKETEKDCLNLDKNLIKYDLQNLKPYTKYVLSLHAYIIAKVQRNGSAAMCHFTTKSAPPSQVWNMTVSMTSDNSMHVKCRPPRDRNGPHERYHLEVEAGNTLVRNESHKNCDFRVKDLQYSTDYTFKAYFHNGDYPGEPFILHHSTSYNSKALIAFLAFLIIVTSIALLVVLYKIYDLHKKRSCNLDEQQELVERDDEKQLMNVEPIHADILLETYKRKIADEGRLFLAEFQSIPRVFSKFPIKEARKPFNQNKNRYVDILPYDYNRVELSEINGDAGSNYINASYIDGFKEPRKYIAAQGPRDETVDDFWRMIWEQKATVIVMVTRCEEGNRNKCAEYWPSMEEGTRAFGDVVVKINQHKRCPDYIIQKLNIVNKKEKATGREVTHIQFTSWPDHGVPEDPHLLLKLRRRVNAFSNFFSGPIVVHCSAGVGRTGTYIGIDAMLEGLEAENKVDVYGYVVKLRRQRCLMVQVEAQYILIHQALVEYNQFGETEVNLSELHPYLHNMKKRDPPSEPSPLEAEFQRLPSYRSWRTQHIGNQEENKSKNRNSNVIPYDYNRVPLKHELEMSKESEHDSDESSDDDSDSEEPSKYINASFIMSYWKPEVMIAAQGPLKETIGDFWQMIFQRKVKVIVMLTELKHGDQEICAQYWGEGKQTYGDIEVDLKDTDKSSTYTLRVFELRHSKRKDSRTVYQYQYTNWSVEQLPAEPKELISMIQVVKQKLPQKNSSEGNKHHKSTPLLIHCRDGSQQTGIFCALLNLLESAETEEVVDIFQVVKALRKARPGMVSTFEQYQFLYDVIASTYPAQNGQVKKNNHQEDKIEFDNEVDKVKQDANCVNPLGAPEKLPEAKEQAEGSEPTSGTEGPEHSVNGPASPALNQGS
The test is described as follows: Inhibition of recombinant CD45 (unknown origin) using pNPP as substrate by spectrophotometric method. An outline of the steps: as §1

For test [4], the target named is Tyrosine-protein phosphatase non-receptor type 13 (Homo sapiens, UniProt Q12923). The test is described as follows: Inhibition of recombinant FAP1 (unknown origin) using pNPP as substrate by spectrophotometric method. In outline: as §1
Test [5] is described as follows: Selectivity ratio of IC50 for recombinant SHP2 (unknown origin) to IC50 for recombinant Mycobacterium tuberculosis PTPB.
Test [6] is described as follows: Selectivity ratio of IC50 for recombinant PTP1B (unknown origin) to IC50 for recombinant Mycobacterium tuberculosis PTPB.
Test [7] is described as follows: Selectivity ratio of IC50 for recombinant CD45 (unknown origin) to IC50 for recombinant Mycobacterium tuberculosis PTPB.
Test [8] in a line: Selectivity ratio of IC50 for recombinant LYP (unknown origin) to IC50 for recombinant Mycobacterium tuberculosis PTPB.
The nature of test [9]: Selectivity ratio of IC50 for recombinant FAP1 (unknown origin) to IC50 for recombinant Mycobacterium tuberculosis PTPB.

Sequence of Tyrosine-protein phosphatase non-receptor type 13 (Q12923 whole entry): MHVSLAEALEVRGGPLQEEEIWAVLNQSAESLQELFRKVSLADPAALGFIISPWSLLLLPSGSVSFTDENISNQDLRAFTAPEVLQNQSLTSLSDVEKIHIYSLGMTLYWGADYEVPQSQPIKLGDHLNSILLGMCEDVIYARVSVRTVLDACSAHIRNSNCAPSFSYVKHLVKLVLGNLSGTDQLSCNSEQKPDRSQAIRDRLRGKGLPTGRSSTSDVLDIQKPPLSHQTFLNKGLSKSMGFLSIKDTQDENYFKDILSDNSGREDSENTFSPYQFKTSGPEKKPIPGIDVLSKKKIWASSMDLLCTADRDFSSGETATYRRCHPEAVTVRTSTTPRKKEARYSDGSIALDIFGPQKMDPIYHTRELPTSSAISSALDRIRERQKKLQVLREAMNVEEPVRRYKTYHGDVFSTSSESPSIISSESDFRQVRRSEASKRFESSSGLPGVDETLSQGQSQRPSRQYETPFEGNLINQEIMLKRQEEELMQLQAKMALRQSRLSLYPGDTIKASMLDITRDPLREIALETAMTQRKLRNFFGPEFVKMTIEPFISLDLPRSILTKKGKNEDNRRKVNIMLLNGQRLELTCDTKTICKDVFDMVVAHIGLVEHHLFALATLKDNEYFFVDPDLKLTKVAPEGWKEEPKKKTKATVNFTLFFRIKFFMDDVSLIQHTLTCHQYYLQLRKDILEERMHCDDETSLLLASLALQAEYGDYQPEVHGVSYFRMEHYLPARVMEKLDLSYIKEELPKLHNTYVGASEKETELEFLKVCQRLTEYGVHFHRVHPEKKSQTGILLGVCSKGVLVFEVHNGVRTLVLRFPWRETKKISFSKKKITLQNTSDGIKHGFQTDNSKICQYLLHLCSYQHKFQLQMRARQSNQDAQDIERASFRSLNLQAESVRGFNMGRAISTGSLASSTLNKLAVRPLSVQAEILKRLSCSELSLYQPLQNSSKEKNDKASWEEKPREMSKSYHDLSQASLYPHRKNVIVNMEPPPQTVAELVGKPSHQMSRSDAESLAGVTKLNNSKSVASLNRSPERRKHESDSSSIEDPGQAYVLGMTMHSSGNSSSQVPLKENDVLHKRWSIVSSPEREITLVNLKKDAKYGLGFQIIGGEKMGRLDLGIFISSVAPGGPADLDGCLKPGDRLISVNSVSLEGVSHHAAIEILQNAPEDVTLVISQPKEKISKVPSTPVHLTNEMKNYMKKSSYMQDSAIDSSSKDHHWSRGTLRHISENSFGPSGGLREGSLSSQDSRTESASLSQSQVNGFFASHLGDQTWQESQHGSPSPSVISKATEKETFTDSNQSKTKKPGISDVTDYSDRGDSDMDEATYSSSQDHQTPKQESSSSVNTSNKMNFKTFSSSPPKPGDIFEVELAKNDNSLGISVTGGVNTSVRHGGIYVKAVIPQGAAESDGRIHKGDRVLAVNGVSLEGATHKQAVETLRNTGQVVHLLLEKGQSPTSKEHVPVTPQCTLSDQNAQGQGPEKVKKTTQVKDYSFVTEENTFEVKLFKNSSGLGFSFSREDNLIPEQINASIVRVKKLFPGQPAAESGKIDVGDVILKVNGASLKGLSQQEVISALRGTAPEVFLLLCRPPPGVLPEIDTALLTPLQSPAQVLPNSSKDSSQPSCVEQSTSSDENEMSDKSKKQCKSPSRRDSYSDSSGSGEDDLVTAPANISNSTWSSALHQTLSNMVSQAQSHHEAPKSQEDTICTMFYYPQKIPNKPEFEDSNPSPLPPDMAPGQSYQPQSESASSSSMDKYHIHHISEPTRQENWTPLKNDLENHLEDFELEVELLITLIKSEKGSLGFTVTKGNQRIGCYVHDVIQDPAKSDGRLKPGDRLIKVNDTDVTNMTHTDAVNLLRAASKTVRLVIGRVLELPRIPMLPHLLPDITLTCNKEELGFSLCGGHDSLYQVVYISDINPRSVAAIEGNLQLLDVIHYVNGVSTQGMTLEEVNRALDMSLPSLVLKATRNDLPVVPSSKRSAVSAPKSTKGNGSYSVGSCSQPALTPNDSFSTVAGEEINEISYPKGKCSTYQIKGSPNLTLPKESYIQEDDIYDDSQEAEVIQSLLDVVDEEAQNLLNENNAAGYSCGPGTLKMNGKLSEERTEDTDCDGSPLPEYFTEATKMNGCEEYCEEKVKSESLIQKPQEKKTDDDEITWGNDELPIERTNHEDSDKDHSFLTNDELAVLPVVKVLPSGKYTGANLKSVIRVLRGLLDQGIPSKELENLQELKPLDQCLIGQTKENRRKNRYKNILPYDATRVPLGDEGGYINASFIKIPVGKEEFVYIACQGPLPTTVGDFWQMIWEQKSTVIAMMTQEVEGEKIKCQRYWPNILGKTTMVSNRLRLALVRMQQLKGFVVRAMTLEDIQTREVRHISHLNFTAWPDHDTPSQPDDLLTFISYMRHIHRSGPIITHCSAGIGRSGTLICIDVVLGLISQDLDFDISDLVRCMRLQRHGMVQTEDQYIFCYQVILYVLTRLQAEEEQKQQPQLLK

With `Cc1ccc(S(=O)(=O)NNC(=O)COc2ccc3cc(C(O)(C(F)(F)F)C(F)(F)F)c(O)cc3c2)cc1`, the IC50 in test [1] was 2.3 µM; in [2], 20.3 µM; in test [3] it was 16.1 µM; in test [4], 14.9 µM. The Ratio IC50 in [5], in test [6], in [7], in test [8] and in [9] was above 7 each time.

The values are drawn from ChEMBL document CHEMBL3861950, “Design, synthesis and evaluation of novel 19F magnetic resonance sensitive protein tyrosine phosphatase inhibitors” (Medchemcomm, 2016).
